Screens (PubChem)
Biofilm kill mix: clotrimazole potentiators killing C. albicans biofilm, primary screen, 4-compound mixtures; C. albicans biofilm persisters + clotrimazole, fluorescence viability; primary screen in compound mixtures of four per well; actives 0.02% (n = 120,000); inhibition, % at 7.6 µM;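 active = inhibition above 30.3% in the primary screen of four-compound pools, then above 30% when the compound was retested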;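 note: compounds exposed to preformed 24 h biofilms for 48 h; 0% = untreated biofilm control and 100% = clotrimazole plus chlorhexidine kill blank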
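Test system: C. albicans biofilms. Buffer or medium: RPMI/MOPS medium, pH 7.0. Timing: 48 h compound exposure at 37 °C. Technique: Alamar Blue fluorescence. Evaluation: percent inhibition of biofilm viability.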
S1P3 antag: S1P3 receptor antagonists, primary screen, cell-based; Sphingosine 1-phosphate receptor 3 (Homo sapiens), Q99500; CHO S1P3 NFAT-BLA reporter, FRET fluorescence, antagonist mode; inhibition, % at 4.98 µM; actives 0.27% (n = 170,000); AID 485, 2006;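 active = inhibition above the plate cutoff, the mean inhibition of test wells on that plate plus 3 SD, cut at about 28% in these data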;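 note: cells challenged with S1P at its EC80 of 0.8 µM; blue over green emission ratio from cleaved BLA substrate after 4 h stimulation; 0% = S1P-stimulated wells and 100% = unstimulated DMSO-only wells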
S1P4 ag: S1P4 receptor agonists, primary screen, cell-based; Sphingosine 1-phosphate receptor 4 (Homo sapiens), O95977; actives 0.35% (n = 220,000); S1P4-expressing cell line, agonist reporter assay; activation, % at 4.98 µM; in the data active = activation above about 11%;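 note: 0% = DMSO vehicle and 100% = reference agonist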
Target sequence (O95977 whole entry, looked up): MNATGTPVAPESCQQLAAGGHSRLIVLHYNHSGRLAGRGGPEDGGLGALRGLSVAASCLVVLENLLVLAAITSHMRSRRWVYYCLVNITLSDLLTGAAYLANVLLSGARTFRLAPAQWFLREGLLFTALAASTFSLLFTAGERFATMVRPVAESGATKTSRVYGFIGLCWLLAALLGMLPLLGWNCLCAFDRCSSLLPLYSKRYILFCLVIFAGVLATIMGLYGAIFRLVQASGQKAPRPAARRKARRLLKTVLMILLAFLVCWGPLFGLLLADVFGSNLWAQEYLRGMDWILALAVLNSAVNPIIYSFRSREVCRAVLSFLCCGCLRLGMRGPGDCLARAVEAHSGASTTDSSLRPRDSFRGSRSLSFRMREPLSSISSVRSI
S1P4 antagonist: S1P4 receptor antagonists, primary screen, cell-based | Sphingosine 1-phosphate receptor 4 (Homo sapiens), O95977 | inhibition, % at 4.98 µM | actives 0.26% (n = 220,000) | AID 1510, 2009 | S1P4-expressing cells, antagonist mode, reporter read-out; in the data active = inhibition above about 29%;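 note: 0% = wells stimulated with agonist and 100% = vehicle wells without agonist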
Tb hexokinase: Trypanosoma brucei hexokinase 1 inhibitors, primary screen, biochemical, G6PDH-coupled NADH absorbance, MLSCN library; hexokinase 1 [Trypanosoma brucei]; AID 1430, 2008; actives 0.11% (n = 220,000); inhibition, % at 10 µM; recombinant TbHK1, G6PDH-coupled NADH A340;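 active = inhibition of 50% or more in the single-dose primary screen; inactive = inhibition below 50%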
Dynein transport: inhibitors of GR-EGFP nuclear translocation, primary screen, dynein cargo transport inhibitor project, imaging, high-content, 3617.4 mouse cells; test concentration mostly 20 µM; stimulated with dexamethasone, 1 µM; hits give low values; z-score, hits read low; actives 0.47% (n = 220,000);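 active = plate z-score of nuclear minus cytoplasmic receptor signal below a set negative limit, without overly bright fluorescence or cell loss, cut at about -3.5 in these data, passing the limit was not always enough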;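 note: z-score of nuclear minus cytoplasmic ring GR-EGFP intensity difference per well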
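medium = tetracycline-free induction medium containing charcoal-stripped FBS | probe or stimulus = dexamethasone, 1.0 µM final | timing = 48 h induction, then 1 h compound, then 30 min agonist, 37 °C | detection = automated 10x imaging of fixed Hoechst-stained cells | read-out basis = nuclear versus cytoplasmic GR-EGFP signal, averaged per well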
Dynein inh conf: dynein cargo transport inhibitors, GR-EGFP translocation, confirmation, imaging, high-content imaging, GR-EGFP cells; shares compounds with Dynein transport; 3617.4 GR-EGFP nuclear translocation imaging, dexamethasone-induced; calls only at 20 µM; actives 69% (n = 1,000); AID 463116, 2010;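 active = inhibition of receptor movement into the nucleus at or above a set limit in both runs, with normal cell brightness and cell count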;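 note: dexamethasone at 1 µM final in well for 30 min; nuclear minus cytoplasmic GR-EGFP mean intensity difference in channel 2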
G6PDH ctr: Leuconostoc G6PDH inhibition, confirmation, counter-screen for TbHK1 inhibitor project, biochemical, DPI cherry-picked compounds, single concentration; purified G6PDH, NADH absorbance, 1 h; shares compounds with Tb hexokinase; actives 7% (n = 210); inhibition, % at 10 µM; AID 2516, 2010;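 active = at least 50% inhibition in the glucose-6-phosphate dehydrogenase coupled counterscreen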
TbHK1 rescreen: TbHK1 inhibitor retest, confirmation, biochemical, DPI cherry-picked primary actives; shares compounds with Tb hexokinase; recombinant TbHK1, G6PDH-coupled NADH A340 absorbance; inhibition, % at 10 µM; actives 10% (n = 210);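 active = inhibition of at least 50% in both of the two screening runs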;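 note: 0% and 100% set by the maximum and minimum signal control wells on each plate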
S1P4 antag cf: S1P4 receptor antagonists, human, confirmation, cell-based. actives 71% (n = 520). inhibition, % at 4.98 µM. S1P4-expressing cell line, antagonist mode, reporter read-out. AID 1524, 2009. shares compounds with S1P4 antagonist; in the data active = inhibition above about 30%
S1P1 antag: S1P1 receptor antagonists, human, counter-screen for S1P4 antagonist project, cell-based; shares compounds with S1P4 antagonist; AID 1564, 2009; actives 37% (n = 520); inhibition, % at 4.98 µM; cell-based S1P1 antagonist counterscreen, inhibition; in the data active = inhibition above about 40%;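 note: receptor stimulated with S1P near its EC80; 0% = agonist stimulated wells and 100% = vehicle only wells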
Target sequence (P21453 whole entry, looked up): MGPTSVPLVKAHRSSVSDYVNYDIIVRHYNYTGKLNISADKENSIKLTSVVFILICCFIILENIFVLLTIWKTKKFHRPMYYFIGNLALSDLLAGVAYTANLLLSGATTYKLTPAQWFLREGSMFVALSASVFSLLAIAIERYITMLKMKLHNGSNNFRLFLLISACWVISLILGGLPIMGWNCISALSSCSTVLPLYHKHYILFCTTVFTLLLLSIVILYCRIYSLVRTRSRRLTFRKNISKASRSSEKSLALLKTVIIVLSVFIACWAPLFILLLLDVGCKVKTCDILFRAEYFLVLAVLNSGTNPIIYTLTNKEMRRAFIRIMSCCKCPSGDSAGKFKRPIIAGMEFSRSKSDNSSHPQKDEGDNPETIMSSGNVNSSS
Numbers without * were called inactive; i = inactive; . = no result given; + = active, no number. Sampled rows, rich in hits. Any-hit rate of the full collection: about 1.3%.

SMILES | Biofilm kill mix | S1P3 antag | S1P4 ag | S1P4 antagonist | Tb hexokinase | Dynein transport | G6PDH ctr | TbHK1 rescreen | others
COC(=O)C(=C/C(C)=C/c1cccnc1)C(=O)OC | 5.3 | 3.3 | 0.9 | 7.3 | 0.0 | -5.94* | . | . | Dynein inh conf=+
COC(=O)c1ccc(-c2ccc(/C=N/NC(=O)Cc3nnc(N)s3)o2)cc1 | 19.1 | 10.9 | -0.1 | 9.3 | -55.0 | 0.382 | . | .
Cn1c(SCc2cccc(F)c2)nnc1-c1ccccn1 | . | -21.1 | 0.7 | -16.3 | 55.5* | -0.0755 | -7.9 | -2.4
Cc1ccc(-c2nc3ccccc3nc2NN)cc1 | 18.9 | -6.4 | 0.1 | 4.6 | -10.0 | -2.05 | . | .
O=C(Nc1ccccc1)C1=C(O)CC(c2ccco2)CC1=Nc1ccccc1 (stereo not given) | . | 39.6 | 1.3 | -11.2 | 1.8 | -0.255 | . | .
COC(=O)C1(S(=O)(=O)c2ccc(C)cc2)CCOCC1 | . | . | 1.8 | -7.3 | 62.2* | 0.0755 | -9.4 | 1.0
COc1ccc(/C=C2\SC(=O)N(CC(=O)NN3CCN(C)CC3)C2=O)cc1OC | 12.7 | 7.5 | -0.2 | -20.6 | -45.8 | -0.309 | . | .
CCC(C)Sc1nc2c(c(=O)[nH]c(=O)n2C)n1C (stereo not given) | . | -35.5 | 1.7 | -18.1 | 50.0* | -0.724 | -0.3 | 8.4
COc1cc(C(C[N+](=O)[O-])c2c(N)n(C)c(=O)n(C)c2=O)ccc1O (stereo not given) | 6.7 | -21.1 | -0.1 | -6.9 | -3.5 | -1.62 | . | .
CCC(C)COC(=O)C(C#N)c1nc2ccccc2nc1N1CCCCC1 (stereo not given) | . | 11.6 | -0.5 | 6.7 | 55.6* | -1.08 | -12.2 | 17.9
COc1ccc(/C=C/C(=O)c2c(O)c(OC)c3occc3c2OC)cc1 | 2.7 | -5.0 | 1.8 | 34.0* | 3.1 | -4.71* | . | . | Dynein inh conf=+;S1P4 antag cf=51.7*;S1P1 antag=18.5
Cc1ccccc1C(=O)c1c[nH]c(C(=O)NCCc2ccccn2)c1 | 21.9 | -8.7 | 0.1 | 6.5 | -4.5 | -0.789 | . | .
Cc1ccccc1CS(=O)(=O)c1nnc([C@H](CC(C)C)NC(=O)OC(C)(C)C)o1 | . | -7.2 | -5.4 | 86.0* | 1.1 | -3.73* | . | . | Dynein inh conf=+;S1P4 antag cf=113.3*;S1P1 antag=33.3
NC(=O)C1CCN(C(=O)CN(c2cccc(C(F)(F)F)c2)S(=O)(=O)c2ccccc2)CC1 | . | -12.3 | 1.7 | -12.1 | 51.7* | 0.578 | -7.1 | 0.3
O=[N+]([O-])c1ccc(-n2nnnc2-c2ccccc2)c([N+](=O)[O-])c1 | 9.3 | 6.4 | -3.1 | 35.2* | 19.9 | -6.59* | . | . | Dynein inh conf=+;S1P4 antag cf=52.7*;S1P1 antag=31.2
O=C1CCC(C(=O)NCCCn2ccnc2)N1 (stereo not given) | . | -18.3 | -0.3 | -19.2 | 58.1* | 2.18 | -0.8 | 1.8
Cc1ccc2[nH]cc(C(=O)NCc3cccs3)c(=O)c2c1 | 13.5 | . | 3.7 | 0.8 | -0.4 | -0.208 | . | .
NC(=O)C1CCN(C2CC(=O)N(c3cccc(F)c3)C2=O)CC1 (stereo not given) | . | -17.9 | 0.1 | 2.7 | 60.8* | 0.19 | -0.6 | 1.7
COc1ccc(C(=O)C2CCCN(C(=O)c3ccoc3C)C2)cc1F (stereo not given) | 5.2 | 7.2 | -0.1 | -14.1 | -2.4 | -0.146 | . | .
CCSc1nnc(-c2ccncc2)o1 | . | . | 0.9 | -20.8 | -4.1 | 0.481 | . | .
CCN(CC)c1ccc2cc(C(C)=O)c(=O)oc2c1 | . | . | 4.7 | 6.7 | -0.6 | -0.31 | . | .
Cc1nc2nc(-c3ccccc3)cc(=O)n2[nH]1 | . | -30.6 | -0.2 | 7.6 | 55.2* | 3.3 | -3.1 | 1.2
CC1=NN(c2ccccc2)C(=O)C1C(=O)c1cc([N+](=O)[O-])cc([N+](=O)[O-])c1 (stereo not given) | 10.0 | -7.6 | 1.2 | -3.3 | -4.9 | -1.02 | . | .
CS(=O)(=O)Nc1cccc(C2=NN(S(C)(=O)=O)C(c3ccc4c(c3)OCO4)C2)c1 (stereo not given) | 11.0 | -3.9 | 0.8 | -21.9 | -2.2 | -0.731 | . | .
c1cc(-c2nnc(-c3ccncc3)o2)ccn1 | . | 7.4 | -0.9 | 1.8 | 74.4* | 1.46 | -7.0 | -7.3
SMILES | Biofilm kill mix | S1P3 antag | S1P4 ag | S1P4 antagonist | Tb hexokinase | Dynein transport | G6PDH ctr | TbHK1 rescreen | others
C=C1C(=O)C=C2CN(C(=O)c3ccccc3)[C@@](Cc3ccc(F)cc3)(C(=O)OC)[C@@H]12 | -0.9 | 0.1 | -0.9 | 60.1* | -3.1 | -4.96* | . | . | Dynein inh conf=+;S1P4 antag cf=119.0*;S1P1 antag=143.3*
COc1ccc(S(=O)(=O)NN(C)C(=O)c2nn(-c3ccccc3)ccc2=O)cc1 | 2.7 | -8.3 | 0.9 | -16.4 | -15.3 | -0.973 | . | .
CCCC(c1nnnn1Cc1ccco1)N1CCN(c2ccccc2)CC1 (stereo not given) | 12.5 | 3.2 | 0.1 | -1.7 | -6.0 | 0.14 | . | .
COc1cccc2c(=O)c(C(=O)NCc3cccs3)c[nH]c12 | . | 16.8 | -0.2 | 15.7 | 52.8* | -0.985 | -12.9 | -21.7
COc1ccc(-c2cc(C(F)(F)F)nc(S(C)(=O)=O)n2)cc1 | . | . | -0.5 | 16.5 | -38.8 | -5.32* | . | . | Dynein inh conf=i
Cc1ccc(-n2nnnc2C(Cl)c2nnnn2-c2ccc(C)cc2)cc1 | 19.0 | -7.9 | 3.6 | 46.7* | 3.7 | -4.23* | . | . | Dynein inh conf=+;S1P4 antag cf=73.9*;S1P1 antag=21.6
Cc1cc(Cl)n2c(nc3ccccc32)c1C#N | 21.3 | 14.9 | 5.0 | 44.5* | -5.6 | -5.22* | . | . | Dynein inh conf=+;S1P4 antag cf=108.0*;S1P1 antag=69.4*
Nc1cc(C(F)(F)F)ccc1Nc1ccccc1 | 20.4 | 4.3 | -0.1 | 1.8 | -7.0 | 2.27 | . | .
COC(=O)c1sc(-c2cccs2)cc1NC(=O)/C=C/C(=O)O | -0.2 | 7.2 | 0.2 | 3.9 | -53.0 | -1.41 | . | .
Cc1cc(NC(=O)CSc2nnc(-c3cccnc3)n2Cc2ccccc2)no1 | 17.9 | -10.8 | 1.5 | -7.7 | -1.7 | -0.173 | . | .
